# Assay results pooled from the literature.
# Protocols differ between the studies behind these lines.
# JAK1 JH1: Tyrosine-protein kinase JAK1, JH1 (JAK1, Homo sapiens, UniProt P23458)
# JAK1: Tyrosine-protein kinase JAK1 (JAK1, Homo sapiens, UniProt P23458)
# JAK1 JH2: Tyrosine-protein kinase JAK1, JH2 (JAK1, Homo sapiens, UniProt P23458)
SMILES,target,assay,test system,conditions,quantity,result
Cc1ccc(NC(=O)c2ccc(C)c(C(F)(F)F)c2)cc1C#Cc1nn(C2CCC(O)CC2)c2ncnc(N)c12 (stereo not drawn),JAK1 JH1,cell-free assay,,10 µM,remaining signal,3%
Cc1ccc(C(=O)Nc2ccc(CN3CCN(C)CC3)c(C(F)(F)F)c2)cc1C#Cc1cnc2cccnn12,JAK1,"enzyme activity, inhibitor",,23.5 nM,remaining activity,86%
CN(CCCC(F)(F)F)c1nccc(-c2cnn3ncccc23)n1,JAK1 JH1,"cell-free assay, competition with immobilised ligand",,1 µM,remaining binding,100%
CNc1cc(Oc2cc(C(=O)Nc3cc(N4CCN(C)CC4)cc(C(F)(F)F)c3)ccc2C)ncn1,JAK1 JH2,"target engagement in cells, inhibitor, chemoproteomics",Huh-7,1 µM,inhibition,-25.7%
O=C1NC(=O)c2cc(Nc3ccc(F)cc3)c(Nc3ccc(F)cc3)cc21,JAK1,cell-free assay,,0.5 µM,remaining signal,91.5%
CN1CCN(c2cnc3c(C4CCN(C(=O)c5ccc(OC(F)(F)F)cc5N)CC4)ncnc3c2)CC1,JAK1 JH1,"cell-free assay, competition with immobilised ligand",,1 µM,remaining binding,100%
Cc1sc(C(=O)NC2COC2)cc1-n1cc(NC(=O)Nc2c(F)cccc2Cl)cn1,JAK1,"enzyme activity, inhibitor",,10 µM,remaining activity,72.2%
COc1cc2nccc(Oc3ccc(NC(=O)c4c5n(n(-c6ccc(F)cc6)c4=O)CCCC5)cc3)c2cc1OC,JAK1,"enzyme activity, inhibitor",,0.1 µM,inhibition,-5%
CS(=O)(=O)Nc1cccc(-c2csc(NC(=O)CSc3nc4nccnc4c(=O)n3CCc3ccccc3)n2)c1,JAK1,"enzyme activity, inhibitor",,10 µM,inhibition,9%
Cc1cnc(NC2CCOCC2)nc1-n1cnc(C(=O)NC(CN)c2cc(F)cc(Cl)c2)c1 (stereo not drawn),JAK1 JH1,"enzyme activity, inhibitor, radiometric",,1 µM,remaining activity,93%
CC/C(=N\NC(=O)NCc1cccc(O)c1)c1ccc(O)c(C)c1O,JAK1,"enzyme activity, inhibitor",,0.1 µM,inhibition,3.4%
C[C@@H]1CCN(c2nccc(-c3cnn4ncccc34)n2)C1,JAK1 JH1,cell-free assay,,1 µM,remaining signal,82%
CN([C@@H]1CCc2c(CC(=O)O)c3cc(S(C)(=O)=O)ccc3n2C1)S(=O)(=O)c1ccc(F)cc1,JAK1 JH2,"cell-free assay, competition with immobilised ligand",,1 µM,remaining binding,94%
Cc1cnn2ncc(-c3ccnc(N(C)C)n3)c2c1,JAK1,binding,,1 µM,remaining binding,51%
O=C(Nc1cnn(-c2csc(C(=O)NC3COC3)c2)c1)Nc1c(F)cccc1Cl,JAK1,"enzyme activity, inhibitor",,5 µM,remaining activity,107%
CS(=O)(=O)NCC[C@H](NC(=O)c1cncc2c1cnn2-c1ccc(F)cc1)c1ccnc(S(C)(=O)=O)c1,JAK1 JH2,"cell-free assay, competition with immobilised ligand",,1 µM,remaining binding,100%
Nc1ncnc2occ(-c3ccc(NC(=O)Nc4cc(C(F)(F)F)ccc4F)cc3)c12,JAK1 JH2,"cell-free assay, inhibitor",,20 µM,remaining signal,67%
COc1cc2ncnc(Nc3ccc(F)c(Cl)c3)c2cc1OCCCN1CCOCC1,JAK1,cell-free assay,,0.5 µM,remaining signal,102%
CS(=O)(=O)N1CCCC(NC(=O)[C@H](CCC2CCCCC2)NC(=O)c2ccc(CNc3ncnc4c3nnn4-c3ccccc3)cc2)C1 (stereo partly drawn),JAK1 JH2,"cell-free assay, competition with immobilised ligand",,0.1 µM,remaining binding,89%
CN(C)C1CCN(CC#Cc2nn(C3CCCC3)c3nc(NCc4ccccc4)ncc23)C1 (stereo not drawn),JAK1,"enzyme activity, inhibitor, FRET",,10 µM,inhibition,2%
CS(=O)(=O)N1CCCC(NC(=O)[C@H](CCC2CCCCC2)NC(=O)c2ccc(CNC(=O)c3cnc4ccccn34)cc2)C1 (stereo partly drawn),JAK1 JH1,"cell-free assay, competition with immobilised ligand",,0.1 µM,remaining binding,64%
N#CCCc1ccc2c(c1)-c1[nH]c3ccc([N+](=O)[O-])cc3c1CC(=O)N2,JAK1,cell-free assay,,0.5 µM,remaining signal,91.9%
Cc1c[nH]c2nccc(Oc3c(F)cc(Nc4cc(Cl)nc(N)n4)cc3F)c12,JAK1 JH1,"cell-free assay, competition with immobilised ligand",,0.1 µM,remaining binding,80%
c1nc2c(Nc3ccc4c(c3)OCCO4)nc(Nc3ccc4c(c3)OCCO4)nc2[nH]1,JAK1 JH1,"enzyme activity, inhibitor",,10 µM,activity vs control,52%
CC(=O)C1=C(C)N(c2cccc(C(F)(F)F)c2)C(=O)N[C@@H]1c1ccc(C#N)nc1,JAK1 JH1,"cell-free assay, competition with immobilised ligand",,1 µM,remaining binding,85.9%
CN(c1nccc(-c2cnn3ncccc23)n1)C1CC1,JAK1,binding,,1 µM,remaining binding,100%
O=c1nc(-c2ccccn2)sc2ccccc12,JAK1 JH2,"binding, competition with immobilised ligand",,1 µM,remaining binding,86%
CC(C)(C)c1nc(-c2cccc(NS(=O)(=O)c3c(F)cccc3F)c2F)c(-c2ccnc(N)n2)s1,JAK1,"enzyme activity, inhibitor, radiometric",,1 µM,remaining activity,84%
N[C@H]1CCN(c2nccc(-c3cnn4ncccc34)n2)C1,JAK1 JH1,cell-free assay,,1 µM,remaining signal,100%
COc1cc2ncnc(Nc3ccc(Oc4ccccc4)cc3C)c2cc1OC,JAK1,"enzyme activity, inhibitor",,1 µM,inhibition,-5%
